Measurements published in ChEMBL document CHEMBL4834419 (J Med Chem, 2021).

Tests used:
[1] = biological target: T1, Retinoic acid receptor RXR-gamma (Homo sapiens, UniProt P48443); assay: Agonist activity at human RXRgamma transfected in human HEK293T cells co-expressing pFR/pRL-Luc incubated for 14 to 16 hrs by hybrid reporter gene assay; assay type: cell-based
T1 sequence (P48443 whole entry): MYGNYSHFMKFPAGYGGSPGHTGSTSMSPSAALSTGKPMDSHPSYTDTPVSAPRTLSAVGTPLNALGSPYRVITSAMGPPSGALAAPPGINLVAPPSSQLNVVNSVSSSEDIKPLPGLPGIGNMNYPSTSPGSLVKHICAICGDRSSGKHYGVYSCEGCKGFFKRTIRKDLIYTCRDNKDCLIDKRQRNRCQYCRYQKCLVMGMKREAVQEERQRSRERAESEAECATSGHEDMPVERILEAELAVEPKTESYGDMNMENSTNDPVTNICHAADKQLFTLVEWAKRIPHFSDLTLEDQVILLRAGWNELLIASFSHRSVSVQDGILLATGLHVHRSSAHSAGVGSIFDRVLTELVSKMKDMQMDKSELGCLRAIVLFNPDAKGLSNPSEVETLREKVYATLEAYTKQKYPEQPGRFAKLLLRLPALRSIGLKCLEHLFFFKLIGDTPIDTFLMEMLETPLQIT

[2] = Metabolic stability in Sprague-Dawley rat liver microsomes assessed as compound degradation at 10 uM incubated for 60 min by HPLC analysis; assay type: ADME; conditions: 1 h
Outline: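 Compound at 10 μM final in 0.1 M phosphate, pH 7.4, was preincubated 5 min at 37 °C with an NADPH-regenerating system. Sprague-Dawley rat liver microsomes were then added. Reactions were stopped with ice-cold methanol at 0, 15, 30 and 60 min and remaining compound quantified by HPLC against an external calibration. Controls: no NADPH, heat-inactivated microsomes. Three independent experiments.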

[3] = biological target: T2, Peroxisome proliferator-activated receptor gamma (Homo sapiens) (UniProt P37231); assay: Agonist activity against human PPARgamma in human HEK293T cells co-expressing pFR/pRL-Luc assessed as receptor activation at 10 uM incubated for 14 to 16 hrs by hybrid reporter gene assay relative to bexarotene; assay type: cell-based; conditions: filed as agonist, time 14-16 hrs
T2 sequence (whole entry): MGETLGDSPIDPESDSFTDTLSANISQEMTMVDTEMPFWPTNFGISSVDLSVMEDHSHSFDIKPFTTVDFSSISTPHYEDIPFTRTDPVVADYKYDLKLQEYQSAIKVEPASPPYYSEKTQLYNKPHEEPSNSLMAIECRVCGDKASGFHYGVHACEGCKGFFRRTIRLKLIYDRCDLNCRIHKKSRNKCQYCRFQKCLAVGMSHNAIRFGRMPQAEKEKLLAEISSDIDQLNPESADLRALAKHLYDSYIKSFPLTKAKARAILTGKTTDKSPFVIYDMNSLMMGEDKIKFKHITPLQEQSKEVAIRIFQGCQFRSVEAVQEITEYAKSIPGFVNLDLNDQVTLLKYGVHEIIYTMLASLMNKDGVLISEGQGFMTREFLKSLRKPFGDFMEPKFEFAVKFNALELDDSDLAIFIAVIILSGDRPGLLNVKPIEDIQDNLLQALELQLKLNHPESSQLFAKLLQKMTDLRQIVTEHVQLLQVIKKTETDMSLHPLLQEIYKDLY
Outline: (§1)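 Gal4 hybrid reporter assay in HEK293T cells, seeded 24 h before transfection (Lipofectamine LTX, Opti-MEM) with pFR-Luc, pRL-SV40 and pFA-CMV plasmid carrying the hinge region and LBD of the human receptor. After 5 h, compound added in 0.1% DMSO, with 0.1% DMSO alone as untreated control. Dual-Glo luciferase read after 14−16 h; firefly/renilla normalized; duplicates, ≥2 independent experiments.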

[4] = biological target: T3, Oxysterols receptor LXR-beta (Homo sapiens) (UniProt P55055); assay: Agonist activity against human LXRbeta in human HEK293T cells co-expressing pFR/pRL-Luc assessed as receptor activation at 10 uM incubated for 14 to 16 hrs by hybrid reporter gene assay relative to bexarotene; assay type: cell-based; conditions: filed as agonist, time 14-16 hrs; outline: as §1
T3 sequence (whole entry): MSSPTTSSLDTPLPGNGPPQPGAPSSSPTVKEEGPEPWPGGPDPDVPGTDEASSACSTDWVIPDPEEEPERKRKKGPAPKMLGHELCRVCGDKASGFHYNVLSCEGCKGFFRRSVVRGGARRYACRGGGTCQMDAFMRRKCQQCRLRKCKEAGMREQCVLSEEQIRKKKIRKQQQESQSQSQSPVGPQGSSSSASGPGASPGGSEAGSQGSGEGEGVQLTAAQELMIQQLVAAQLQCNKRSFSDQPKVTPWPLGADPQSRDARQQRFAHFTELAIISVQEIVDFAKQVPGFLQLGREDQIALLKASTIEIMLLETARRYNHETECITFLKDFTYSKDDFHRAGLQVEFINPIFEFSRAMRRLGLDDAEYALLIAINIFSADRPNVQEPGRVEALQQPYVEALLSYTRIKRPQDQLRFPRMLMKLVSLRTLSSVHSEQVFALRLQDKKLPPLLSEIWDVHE

[5] = biological target: T4, Bile acid receptor (Homo sapiens) (UniProt Q96RI1); assay: Agonist activity against human FXR in human HEK293T cells co-expressing pFR/pRL-Luc assessed as receptor activation at 10 uM incubated for 14 to 16 hrs by hybrid reporter gene assay relative to bexarotene; assay type: cell-based; conditions: filed as agonist, time 14-16 hrs; outline: as §1
T4 sequence (whole entry): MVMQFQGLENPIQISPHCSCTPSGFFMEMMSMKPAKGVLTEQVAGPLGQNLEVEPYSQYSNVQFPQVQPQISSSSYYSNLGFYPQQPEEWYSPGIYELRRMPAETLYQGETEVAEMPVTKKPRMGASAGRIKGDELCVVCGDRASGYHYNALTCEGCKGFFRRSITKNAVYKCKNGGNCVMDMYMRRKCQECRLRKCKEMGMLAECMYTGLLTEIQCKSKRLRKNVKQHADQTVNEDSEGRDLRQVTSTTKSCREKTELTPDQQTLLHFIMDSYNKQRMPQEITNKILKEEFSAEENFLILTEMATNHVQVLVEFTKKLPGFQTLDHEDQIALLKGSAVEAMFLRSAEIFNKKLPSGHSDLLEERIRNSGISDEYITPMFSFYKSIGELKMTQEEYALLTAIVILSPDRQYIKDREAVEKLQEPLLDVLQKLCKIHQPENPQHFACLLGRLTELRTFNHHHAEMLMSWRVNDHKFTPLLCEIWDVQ

EC50 [1]: 1600 nM
Stabilty [2]: Stable
Activity [3]: 2%
Activity [4]: 2%
Activity [5]: 1%
SMILES: O=C(O)CCCc1cc(-c2cc(Cl)cc(Cl)c2)n(-c2ccccc2)n1
